Source: PubChem (several laboratories)
This excerpt belongs to a sample that is enriched for hits.
ROMK primary – ROMK potassium channel modulators, primary screen, cell-based, thallium flux, MLSMR library; Tet-inducible ROMK, thallium flux fluorescence; actives lie on both sides; B-score at 10 µM; 130,000 compounds, 2% hits;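 active means signal ratio slope over the read window, or its plate-corrected B-score, at least 3 SD from the plate mean, either direction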;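 further: B-score of the F/F0 ratio slope over 7 to 12 s after thallium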
Target sequence (P48048 whole entry, looked up): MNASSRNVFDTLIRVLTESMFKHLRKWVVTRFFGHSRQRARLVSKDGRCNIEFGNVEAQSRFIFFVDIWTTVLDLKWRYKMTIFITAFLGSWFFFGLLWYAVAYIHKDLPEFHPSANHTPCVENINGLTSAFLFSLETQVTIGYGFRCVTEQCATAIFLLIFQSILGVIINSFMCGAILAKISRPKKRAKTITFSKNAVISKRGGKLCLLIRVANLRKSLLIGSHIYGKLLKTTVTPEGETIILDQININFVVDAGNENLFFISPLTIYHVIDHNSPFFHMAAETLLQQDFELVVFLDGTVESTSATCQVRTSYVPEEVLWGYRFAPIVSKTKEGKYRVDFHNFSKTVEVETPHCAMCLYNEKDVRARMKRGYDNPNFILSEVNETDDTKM
Calb biofilm kill – clotrimazole potentiators killing C. albicans biofilm, primary screen, 4-compound mixtures; AID 1242, 2008; 120,000 compounds, 0.02% hits; inhibition, % at 7.6 µM; C. albicans biofilm persisters + clotrimazole, fluorescence viability; primary screen in compound mixtures of four per well;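 further: compounds exposed to preformed 24 h biofilms for 48 h; 0% = untreated biofilm control and 100% = clotrimazole plus chlorhexidine kill blank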
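Test system: C. albicans biofilms. Buffer or medium: RPMI/MOPS medium, pH 7.0. Timing: 48 h compound exposure at 37 °C. Technique: Alamar Blue fluorescence. Evaluation: percent inhibition of biofilm viability.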
ROMK retest – ROMK channel modulator hit retest, confirmation, cell-based, thallium flux, duplicate, resupplied hits; 3,000 compounds, 54% hits; fluorescence ratio; active compounds read low; normalized thallium flux (F/F0 slope) at 10 µM; shares compounds with ROMK primary; AID 1917, 2009;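 active means Flux at 10 µM at least 3 SD below or above vehicle control mean in one or both replicates; inconclusive means no clear call, values can overlap the other calls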
* = called active by the depositor.

Screening COc1cc(/C=C2\SC(=S)N(NS(=O)(=O)c3ccc(C)cc3)C2=O)ccc1O returned Calb biofilm kill 15.
Screening CCN(CC)Cc1c(O)ccc2occ(C(=O)c3ccc(OC)cc3)c12 returned ROMK primary -0.78 and Calb biofilm kill 16.
For COCC(=O)O[C@]1(CCN(C)CCCc2nc3ccccc3[nH]2)CCc2cc(F)ccc2[C@@H]1C(C)C the results were Calb biofilm kill 22 and ROMK retest 0.061*.
Cc1ccc(OCC(=O)Nc2cccc(-c3nnc(-c4ccccc4)o3)c2)cc1 was read as ROMK retest 0.079.
Screening COc1cc(OC)nc(Oc2cc(/C=N/O)ccc2OC)n1 returned ROMK primary -0.3 and Calb biofilm kill 7.
`CCOC(=O)c1[nH]c2ccc(OC)cc2c1NC(=O)OC` gave ROMK retest inconclusive.
`CN(C)S(=O)(=O)Oc1ccc(C(=O)Nc2cccc(Cl)c2)cc1` gave ROMK primary 0.016 and Calb biofilm kill 10.
Screening O=S(=O)(Nc1cc(Sc2ncn[nH]2)c(O)c2ccccc12)c1ccccc1 returned ROMK primary -4.3*, Calb biofilm kill 3 and ROMK retest 0.046*.
Screening Cc1ccc(C(=O)CSc2nnc(N)s2)c(C)c1 returned ROMK primary 0.22 and Calb biofilm kill 15.
Screening O=C(/C=C/c1cccs1)c1cc(Cl)ccc1O returned ROMK primary -0.82 and Calb biofilm kill 17.
Screening CSC1=NC(C(Cl)(Cl)Cl)N=C(c2ccc(C)cc2)N1 (configuration not stated) returned ROMK primary 2.7*, Calb biofilm kill 19 and ROMK retest 0.1*.
`COC(=O)c1sccc1NC(=O)CC1C(=O)NCCN1C(=O)Nc1cc(Cl)ccc1OC` (configuration not stated) gave ROMK primary 0.065 and Calb biofilm kill 30.
Screening C/C(=N\NC(=S)Nc1c(C)cccc1C)c1cc2ccccc2o1 returned ROMK primary -0.014 and Calb biofilm kill 21.
Screening O=C(O)C1CCCCC1C(=O)OCCCCOC(=O)C1CCCCC1C(=O)O (configuration not stated) returned ROMK primary 0.63.
Screening Cc1cc(=O)oc2c(C(=O)/C=C\c3cccs3)c(O)ccc12 returned ROMK primary -5.7*, Calb biofilm kill 19 and ROMK retest 0.05*.
`N#CC(C#N)=C1C=CC=CN1/C(=C\c1ccco1)C(=O)c1ccccc1` gave ROMK primary -6*, Calb biofilm kill 13 and ROMK retest 0.036*.
Screening Cc1ccc(NC(=O)CCN2CCN(C/C=C/c3ccccc3)CC2)cc1C returned ROMK primary -3.1* and ROMK retest 0.048*.
`CCN1CCN(CCNC(=O)c2ccc3c(c2)N(Cc2ccc(F)cc2)C(=O)/C(=C/c2ccccc2)S3)CC1` gave ROMK primary -3.1*, Calb biofilm kill 1 and ROMK retest 0.073.
Cc1ccc(SCCN)cc1C was read as ROMK primary -3*, Calb biofilm kill 9 and ROMK retest 0.068*.
For NCCNC[C@@H]1COC2(CCCCCCCCCCC2)O1 the results were Calb biofilm kill 13.
Screening Nc1nonc1C(=O)NCCNCc1cc(Br)ccc1OCc1ccccc1F returned ROMK primary -4.2* and ROMK retest 0.049*.
`Cc1cc(C)c2c(N)c3cccc(C)c3nc2n1` gave Calb biofilm kill 8.
Screening Cc1ccc(NC(=O)CCCSc2ccccc2)cc1S(=O)(=O)N1CCOCC1 returned ROMK primary -1.7 and Calb biofilm kill 1.
`COc1ccc(/C=C/C(=O)C23CC4CC(CC(C4)C2)C3)cc1CN1CCOCC1` gave ROMK primary -0.67 and Calb biofilm kill 5.
CCCCNC(=O)CNC(=S)N(Cc1ccccc1F)C1CCCCC1 was read as ROMK primary -0.64 and Calb biofilm kill 16.
`CCCCC1CCC(c2nc(-c3cccnc3)no2)CC1` (configuration not stated) gave ROMK retest 0.08.
CCC(C)(C(=O)NC1CCCCC1)N(CC1CCCO1)C(=O)Cc1cccs1 (configuration not stated) was read as ROMK primary -7.8*, Calb biofilm kill -3 and ROMK retest 0.075.
For CC1(C)CC(=O)C(C=Nc2ccc(NC3=C(C#N)C(=O)CC(C)(C)C3)cc2)=C(O)C1 the results were ROMK primary 0.093 and Calb biofilm kill 16.
CSc1cccc(NC(=O)C2CCCN(S(=O)(=O)c3ccc(F)cc3)C2)c1 (configuration not stated) was read as ROMK primary -0.012.
